From PubChem BioAssay
Runt-SMMHC FRET: Runt domain-CBFb-SMMHC interaction inhibition. Q01196+Q13951. Cerulean-Runt/Venus-CBFb-SMMHC FRET ratio 530/480, 1 h. inhibition, % at 20 µM. 220,000 compounds, 0.74% hits. AID 1434;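 active = mean inhibition across duplicate retests at 20 µM reaching about 50%, limit read from the data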;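 note: 0% = DMSO wells and 100% = wells with excess untagged CBFb-SMMHC; inhibitors lower the FRET ratio by blocking Runt binding to CBFb-SMMHC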
RanGTP-Imp inh: inhibitors of RanGTP-importin-beta interaction, primary screen, biochemical, FRET, CFP-Ran, YFP-importin-beta, homogeneous; AID 2216; cell-free CFP-Ran/YFP-importin-beta FRET ratio; inhibition, % (test concentration not listed); 300,000 compounds, 1.1% hits;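 active = more than half of the replicate wells show a fall in the fluorescence ratio signal beyond about 16%, limit read from the data, passing the limit was not always enough; inconclusive = exactly half of the replicate wells pass the set limit; inactive = fewer than half of replicates pass the limit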;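 note: 0% = DMSO wells and 100% = Ran loaded with GDP instead of GTP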
LANA-H2A inh: blocks KSHV LANA binding to histone H2A/H2B; Q9QR71; cell-free LANA-H2A/H2B peptide, fluorescence polarization; inhibition, % (test concentration not listed); 320,000 compounds, 0.6% hits; in the data active = inhibition mostly above about 10%, no sharp cut-off; inactive = mostly below about 6.7%
CaV13 ICDI inh: Disruptors of the CACNA1D IQ motif to Ca2+-dependent inactivation inhibitor domain association, primary screening, Förster resonance energy transfer in intact living …; inhibition, % at 12.3 µM; 340,000 compounds, 0.098% hits; AID 743397; HEK cells, CFP/YFP FRET ICDI-IQ, plate reader, 10 min; percent FRET-ratio fall versus neutral wells;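 active = mean replicate inhibition of at least 30% and at least 1% of replicates passing that level; inconclusive = only one of the two criteria is met; inactive = neither criterion is met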;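 note: 0% = median of the neutral control wells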
HDAC3 inhib: blocks human histone deacetylase 3. recombinant HDAC3, fluorogenic peptide/trypsin coupled, fluorescence. inhibition, % at 8.3 µM. 320,000 compounds, 0.15% hits. AID 2718; in the data active = inhibition above about 26%, passing the limit was not always enough; inconclusive = no clear call, values can overlap the other calls
Target sequence (O15379 whole entry, looked up): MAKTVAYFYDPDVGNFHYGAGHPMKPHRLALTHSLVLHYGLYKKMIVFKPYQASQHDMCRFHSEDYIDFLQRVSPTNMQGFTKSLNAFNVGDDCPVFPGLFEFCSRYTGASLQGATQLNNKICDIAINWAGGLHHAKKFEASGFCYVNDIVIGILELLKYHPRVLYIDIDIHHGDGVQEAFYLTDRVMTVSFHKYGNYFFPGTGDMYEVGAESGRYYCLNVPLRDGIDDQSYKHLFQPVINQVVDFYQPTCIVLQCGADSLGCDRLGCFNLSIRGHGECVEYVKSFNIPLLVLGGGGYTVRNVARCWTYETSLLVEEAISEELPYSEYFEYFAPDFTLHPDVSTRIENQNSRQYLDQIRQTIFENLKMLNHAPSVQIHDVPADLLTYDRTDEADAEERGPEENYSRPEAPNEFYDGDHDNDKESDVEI
Runt-CBFb FRET: inhibitors of human RUNX1 Runt domain binding to CBFb. 220,000 compounds, 0.46% hits. Q01196+Q13951. inhibition, % at 20 µM. Cerulean-Runt/Venus-CBFb FRET ratio 530/480, 1 h;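 active = inhibition over about 50% at 20 µM in the single-dose screen, limit read from the data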;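 note: 0% = DMSO wells and 100% = excess unlabeled CBFb competitor control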
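Assay system: Cerulean-Runt domain fusion protein, energy donor; Signal: fluorescence energy transfer, 422 nm excitation, 530/480 nm emission; Timing: 1 h compound exposure, room temperature; Control set: unlabeled CBFb; Medium: Tris buffer pH 7.5 with salts and BSA; Compound: single test concentration of 20 µM, 1% DMSO final; Probe or stimulus: Venus-CBFb 100 nM.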
Numbers without * were called inactive. This is a sample that favours compounds with a hit; in the whole collection about 1.9% have one here.

How did COC(=O)c1cc(C#N)c(Oc2cccc(C)c2C)nc1C do in these assays?
Runt-SMMHC FRET: -1; RanGTP-Imp inh: -2; LANA-H2A inh: 0; HDAC3 inhib: -1; Runt-CBFb FRET: -2

How did O=c1[nH]c2cc3c(cc2cc1CN(Cc1nnnn1CC1CCCO1)C1CCCCC1)OCO3 (stereo not given) do in these assays?
Runt-SMMHC FRET: 57*; RanGTP-Imp inh: -103; LANA-H2A inh: 4; CaV13 ICDI inh: -7; HDAC3 inhib: -1; Runt-CBFb FRET: 18

How did CCOC(=O)c1[nH]c2c(c1-c1ccccc1)C(=O)CC(c1ccc(OC)c(OC)c1)C2 (stereo not given) do in these assays?
Runt-SMMHC FRET: 3; RanGTP-Imp inh: 1; LANA-H2A inh: 0; CaV13 ICDI inh: -2; HDAC3 inhib: -1; Runt-CBFb FRET: 102*

How did CCCCCC(O)(c1ccc(OCC)cc1)C(CN1CCOCC1)c1ccccc1 (stereo not given) do in these assays?
RanGTP-Imp inh: 0; LANA-H2A inh: -2; CaV13 ICDI inh: -4; HDAC3 inhib: 26*

How did CS(=O)(=O)N(CC(=O)NCCSc1ccc(Cl)cc1)c1ccc2c(c1)OCO2 do in these assays?
Runt-SMMHC FRET: 1; RanGTP-Imp inh: -1; LANA-H2A inh: 19*; CaV13 ICDI inh: -5; HDAC3 inhib: 6; Runt-CBFb FRET: -1

How did Cc1ccc(C(=O)Oc2oc(-c3ccccc3)nc2C=Nc2ccc(N(C)C)cc2)cc1 do in these assays?
Runt-SMMHC FRET: -29; RanGTP-Imp inh: 3; LANA-H2A inh: -23; CaV13 ICDI inh: -3; HDAC3 inhib: -10; Runt-CBFb FRET: -1

Results for CCCn1nc(NC(=O)c2cccs2)c2cc3cc(C)ccc3nc21 ?
Runt-SMMHC FRET: 80*; RanGTP-Imp inh: 72*; LANA-H2A inh: -3; CaV13 ICDI inh: -4; HDAC3 inhib: -2; Runt-CBFb FRET: 49

How did CCC(CO)NCc1ccc(-c2ccccc2)cc1 (stereo not given) do in these assays?
Runt-SMMHC FRET: 0; RanGTP-Imp inh: -2; LANA-H2A inh: -3; CaV13 ICDI inh: -2; HDAC3 inhib: 0; Runt-CBFb FRET: 2

What do the screens show for `CC(NC(=O)CNC(=O)c1sc2ccccc2c1Cl)c1cccnc1` (stereo not given)?
RanGTP-Imp inh: 4; LANA-H2A inh: 22*; CaV13 ICDI inh: -3; HDAC3 inhib: 1

How did CCCn1nc(NC(=O)C2CCCO2)c2cc3ccc(C)cc3nc21 (stereo not given) do in these assays?
Runt-SMMHC FRET: 29; RanGTP-Imp inh: 21*; LANA-H2A inh: -1; CaV13 ICDI inh: -13; HDAC3 inhib: -6; Runt-CBFb FRET: 18

What do the screens show for `CC(C)(C)c1ccc(/C=C2\Oc3cc(O)ccc3C2=O)cc1`?
RanGTP-Imp inh: 3; LANA-H2A inh: 1; CaV13 ICDI inh: -11; HDAC3 inhib: 5

What do the screens show for `CC1=C(C(=O)N2CCOCC2)CC(CC(=O)NCCCCc2ccccc2)C(=O)N1Cc1ccc(F)cc1` (stereo not given)?
CaV13 ICDI inh: -6

How did CCOC(=O)c1c(N)sc2c1CCN(CCc1ccccc1)C2 do in these assays?
RanGTP-Imp inh: 72*; LANA-H2A inh: 0; CaV13 ICDI inh: 0; HDAC3 inhib: 1

How did CCOc1ccc(CNc2ccc3c(c2)ncn3C(C)(C)C)cc1 do in these assays?
RanGTP-Imp inh: 19*; LANA-H2A inh: 1; CaV13 ICDI inh: -4; HDAC3 inhib: -3

Results for CCOC(=O)/C(=C/c1ccc(OC(F)F)cc1)C1=Nn2c(nnc2-c2ccc(Cl)cc2)SC1 ?
CaV13 ICDI inh: -4

Results for O=C(O)c1cc([N+](=O)[O-])ccc1NCc1cccnc1 ?
RanGTP-Imp inh: -1; LANA-H2A inh: -2; CaV13 ICDI inh: -19; HDAC3 inhib: -3

What do the screens show for `CC12CCC(=O)N1C(C(=O)NNC(=O)c1ccc(Cl)cc1)CS2` (stereo not given)?
LANA-H2A inh: 32*; CaV13 ICDI inh: -7; HDAC3 inhib: 5

How did CC(=O)N(CC#CCN(C(C)=O)c1ccccc1)c1ccccc1 do in these assays?
CaV13 ICDI inh: -15

What do the screens show for `Cc1ccc(S(=O)(=O)c2c(N)n(NC(=O)C3CC3)c3nc4ccccc4nc23)cc1`?
Runt-SMMHC FRET: 76*; RanGTP-Imp inh: 9; LANA-H2A inh: 1; HDAC3 inhib: -93; Runt-CBFb FRET: 29

What do the screens show for `CCn1c2ccccc2c2nc3ccccc3nc21`?
Runt-SMMHC FRET: -5; RanGTP-Imp inh: 0; LANA-H2A inh: -1; HDAC3 inhib: -9; Runt-CBFb FRET: -2

Results for CCOC(=O)c1ccccc1-n1nnnc1C ?
Runt-SMMHC FRET: -3; RanGTP-Imp inh: -4; LANA-H2A inh: 0; CaV13 ICDI inh: -4; HDAC3 inhib: -1; Runt-CBFb FRET: 1

How did COc1ccc2[nH]c3c(c2c1)CCNC3c1ccc([N+](=O)[O-])o1 (stereo not given) do in these assays?
RanGTP-Imp inh: 0; LANA-H2A inh: 21*; CaV13 ICDI inh: -24; HDAC3 inhib: 15

Results for COc1cc(CNCCc2ccccc2)ccc1OCC(N)=O ?
Runt-SMMHC FRET: 0; RanGTP-Imp inh: -1; LANA-H2A inh: 20*; CaV13 ICDI inh: -2; HDAC3 inhib: -6; Runt-CBFb FRET: -1

What do the screens show for `CC1CCc2[nH]c3ccc(C(=O)NCCCOC(C)C)cc3c2C1` (stereo not given)?
Runt-SMMHC FRET: 8; RanGTP-Imp inh: 22*; LANA-H2A inh: 6; CaV13 ICDI inh: -19; HDAC3 inhib: -3; Runt-CBFb FRET: 0

How did COC(=O)c1ccc(OC(=O)c2ccccn2)cc1 do in these assays?
Runt-SMMHC FRET: -2; RanGTP-Imp inh: 1; LANA-H2A inh: -1; CaV13 ICDI inh: -6; HDAC3 inhib: 46*; Runt-CBFb FRET: -4

What do the screens show for `COc1ccc(C(=O)NCCCn2ccnc2)cc1[N+](=O)[O-]`?
Runt-SMMHC FRET: 2; RanGTP-Imp inh: 0; LANA-H2A inh: 1; CaV13 ICDI inh: -6; HDAC3 inhib: 6; Runt-CBFb FRET: 1

What do the screens show for `CCNc1nc(NCC)nc(N/N=C/c2ccc(O)c(O)c2)n1`?
Runt-SMMHC FRET: 15; RanGTP-Imp inh: 6; LANA-H2A inh: 3; CaV13 ICDI inh: 2; HDAC3 inhib: 11; Runt-CBFb FRET: 20

What do the screens show for `CN1C(=O)C2(NC(=O)c3ccccc3N2C)c2ccccc21` (stereo not given)?
Runt-SMMHC FRET: -4; RanGTP-Imp inh: -3; LANA-H2A inh: 4; CaV13 ICDI inh: -2; HDAC3 inhib: -4; Runt-CBFb FRET: -2

What do the screens show for `O=C1CCN2C=Nc3cccc4ccc1c2c34`?
Runt-SMMHC FRET: 79; RanGTP-Imp inh: 69*; LANA-H2A inh: 114*; CaV13 ICDI inh: -23; HDAC3 inhib: -1; Runt-CBFb FRET: -66

How did CCC(C)N1CCC(Oc2ccc(C(=O)NCc3ccccn3)cc2)CC1 (stereo not given) do in these assays?
RanGTP-Imp inh: 2; LANA-H2A inh: 175*; CaV13 ICDI inh: -5; HDAC3 inhib: -3
